Laboratory results published in ChEMBL document CHEMBL4043101, “Potent haloperidol derivatives covalently binding to the dopamine D2 receptor” (Bioorg Med Chem, 2017).

Key:
Homo sapiens [1] = species on record: Homo sapiens; test: Selectivity index, ratio of Ki for human D3 receptor expressed in CHO cell membranes to Ki for human D2short receptor expressed in CHO cell membranes; assay type: cell-based
In short: (§1)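 Ratios of Ki values from [3H]spiperone competition binding on CHO membranes stably expressing human D2short, D3 or D4.4 receptors. The D3 and D4 Ki values are each divided by the D2short Ki.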

Homo sapiens [2] = species on record: Homo sapiens; test: Selectivity index, ratio of Ki for human D2short receptor expressed in CHO cell membranes to Ki for human D2short receptor L2.64C mutant expressed in HEK293T cell membranes; assay type: cell-based
In short: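 Ratio of the D2short Ki from CHO membranes to the Ki measured at the transiently expressed L2.64C mutant in HEK 293T membranes. Both Ki values come from [3H]spiperone competition binding with Cheng-Prusoff conversion.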

HEK-293T [3] = test: Inhibition of [3H]spiperone binding to human D2short receptor L2.64C mutant expressed in HEK293T cell membranes at 2 and 5 uM incubated for 30 mins by radioligand depletion assay
[4] = system: D(2) dopamine receptor (Homo sapiens), P14416 [L94C]; test: Irreversible inhibition of [3H]spiperone binding to human D2short receptor L2.64C mutant expressed in HEK293T cell membranes at 20 uM incubated for 120 mins followed by compound wash out by radioligand depletion assay; settings: HEK-293T
Chain of D(2) dopamine receptor (Homo sapiens), P14416 [L94C] (P14416 whole entry L94C): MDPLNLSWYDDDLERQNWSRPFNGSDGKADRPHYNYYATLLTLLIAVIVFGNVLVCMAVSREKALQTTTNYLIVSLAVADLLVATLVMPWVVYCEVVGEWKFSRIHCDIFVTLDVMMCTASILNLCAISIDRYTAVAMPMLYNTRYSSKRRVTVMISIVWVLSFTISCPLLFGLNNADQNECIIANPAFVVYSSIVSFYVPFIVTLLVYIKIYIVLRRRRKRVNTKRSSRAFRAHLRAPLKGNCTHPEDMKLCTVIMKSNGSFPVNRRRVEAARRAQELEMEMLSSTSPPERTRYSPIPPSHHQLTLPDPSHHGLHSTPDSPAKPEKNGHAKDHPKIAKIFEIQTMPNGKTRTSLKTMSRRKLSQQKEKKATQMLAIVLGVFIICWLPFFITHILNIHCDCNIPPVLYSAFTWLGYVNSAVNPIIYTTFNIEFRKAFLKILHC
In short: (§2)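 For screening, membranes from HEK 293T cells expressing the D2short L2.64C mutant (50 µg/mL protein) were preincubated with compound for 120 min at 37 °C in pH 7.4 Tris buffer. The reference, haloperidol, was used at 20 nM. Membranes were centrifuged and washed four times for 30 min each. Residual specific [3H]spiperone binding was normalized to nonspecific 0% and total 100%. Values are the mean of 2-4 experiments, each in quadruplicate, ±SD.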

[5] = Displacement of [3H]spiperone from human dopamine D4.4 receptor expressed in CHO cell membranes by radioligand binding assay
In short: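 Competition binding used membranes from CHO cells stably expressing human D4.4R, at 4-10 µg protein/tube, with [3H]spiperone final 0.15-0.30 nM (KD 0.14-0.25 nM, Bmax 1000-1700 […]). Nonspecific binding was defined with 10 µM haloperidol. Ki was obtained by sigmoid fit to IC50 and then Cheng-Prusoff. Each Ki is the mean of two independent experiments, each run in triplicate.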

D(3) dopamine receptor = D(3) dopamine receptor (Homo sapiens, UniProt P35462); test: Displacement of [3H]spiperone from human D3 receptor expressed in CHO cell membranes by radioligand binding assay
Chain of D(3) dopamine receptor (P35462 whole entry): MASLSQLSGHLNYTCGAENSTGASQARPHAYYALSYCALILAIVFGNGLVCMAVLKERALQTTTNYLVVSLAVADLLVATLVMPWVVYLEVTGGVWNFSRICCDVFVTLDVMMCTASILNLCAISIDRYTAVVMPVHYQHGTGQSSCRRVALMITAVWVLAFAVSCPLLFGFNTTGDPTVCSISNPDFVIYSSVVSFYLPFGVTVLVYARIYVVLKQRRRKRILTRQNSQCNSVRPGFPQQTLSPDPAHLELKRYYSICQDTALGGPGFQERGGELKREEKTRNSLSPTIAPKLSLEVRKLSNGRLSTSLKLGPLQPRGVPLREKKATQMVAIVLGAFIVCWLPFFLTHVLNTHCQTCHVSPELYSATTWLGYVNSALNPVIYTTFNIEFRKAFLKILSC

D(2) dopamine receptor [6] = biological target: T1, D(2) dopamine receptor (Homo sapiens, UniProt P14416); test: Displacement of [3H]spiperone from human D2long receptor expressed in CHO cell membranes by radioligand binding assay
T1 sequence (P14416 whole entry): as the sequence (P14416 whole entry L94C) above, with C94L counted along it

HEK-293T [7] = test: Inhibition of [3H]spiperone binding to human D2short receptor L2.64C mutant expressed in HEK293T cell membranes at 2 and 5 uM incubated for 240 mins by radioligand depletion assay
Homo sapiens [8] = species on record: Homo sapiens; test: Selectivity index, ratio of Ki for human dopamine D4.4 receptor expressed in CHO cell membranes to Ki for human D2short receptor expressed in CHO cell membranes; assay type: cell-based; in short: as §1
[9] = Displacement of [3H]spiperone from human D2short receptor L2.64C mutant expressed in HEK293T cell membranes by radioligand binding assay; settings: hek-293t
In short: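 Membranes from HEK 293T cells transiently transfected with the mutant receptor in pcDNA3.1 were used for competition binding against [3H]spiperone (81 Ci/mmol), final 0.15-0.30 nM. Nonspecific binding was defined with 10 µM haloperidol. Protein was measured by Lowry with a BSA standard. IC50 came from a sigmoid nonlinear fit and was converted to Ki by Cheng-Prusoff.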

[10] = system: D(2) dopamine receptor (Homo sapiens), P14416 [L94C]; test: Irreversible inhibition of [3H]spiperone binding to human D2short receptor L2.64C mutant expressed in HEK293T cell membranes at 5 uM incubated for 120 mins followed by compound wash out by radioligand depletion assay; settings: HEK-293T; in short: as §2
[11] = system: D(2) dopamine receptor (Homo sapiens), P14416 [L94C]; test: Irreversible inhibition of [3H]spiperone binding to human D2short receptor L2.64C mutant expressed in HEK293T cell membranes incubated for 120 mins followed by compound wash out by radioligand depletion assay; settings: HEK-293T; in short: as §2
D(2) dopamine receptor [12] = biological target: T1, D(2) dopamine receptor; test: Displacement of [3H]spiperone from human D2short receptor expressed in CHO cell membranes by radioligand binding assay
HEK-293T [13] = test: Inhibition of [3H]spiperone binding to human D2short receptor L2.64C mutant expressed in HEK293T cell membranes at 1 and 5 uM incubated for 30 mins by radioligand depletion assay
In short: (§3)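 For kinetics, mutant receptor membranes from HEK 293T cells (50 µg/mL protein) were preincubated with compound at two concentrations for 15 to 240 min, at 37 °C, pH 7.4. The buffer was Tris/EDTA/MgCl2/bacitracin/trypsin inhibitor. Incubation was stopped by centrifugation, then membranes were washed four times (30 min resuspension each). Remaining specific [3H]spiperone binding was then measured, with 10 µM haloperidol defining nonspecific binding. Data were normalized to nonspecific 0% and total 100%.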

HEK-293T [14] = test: Inhibition of [3H]spiperone binding to human D2short receptor L2.64C mutant expressed in HEK293T cell membranes at 1 and 5 uM incubated for 240 mins by radioligand depletion assay; settings: in the assay text read “120 mins” for “240 mins”; in short: as §3
[15] = system: D(2) dopamine receptor (Homo sapiens), P14416 [L94C]; test: Irreversible inhibition of [3H]spiperone binding to human D2short receptor L2.64C mutant expressed in HEK293T cell membranes at 1 uM incubated for 120 mins followed by compound wash out by radioligand depletion assay; settings: HEK-293T; in short: as §2
[16] = system: D(2) dopamine receptor (Homo sapiens), P14416 [L94C]; test: Irreversible inhibition of [3H]spiperone binding to human D2short receptor L2.64C mutant expressed in HEK293T cell membranes assessed as covalent binding at 5 and 20 uM incubated for 120 mins followed by compound wash out by radioligand depletion assay; parameters: scale not given: the % may be the effect or the level left; settings: HEK-293T; in short: as §2
[17] = system: D(2) dopamine receptor (Homo sapiens), P14416 [L94C]; test: Irreversible inhibition of [3H]spiperone binding to human D2short receptor L2.64C mutant expressed in HEK293T cell membranes assessed as remaining [3H]spiperone binding at 5 and 20 uM incubated for 120 mins followed by compound wash out by radioligand depletion assay; settings: HEK-293T; in short: as §2
HEK-293T [18] = test: Inhibition of [3H]spiperone binding to human D2short receptor L2.64C mutant expressed in HEK293T cell membranes at 2 and 5 uM incubated for 120 mins by radioligand depletion assay
[19] = system: D(2) dopamine receptor (Homo sapiens), P14416 [L94C]; test: Irreversible inhibition of [3H]spiperone binding to human D2short receptor L2.64C mutant expressed in HEK293T cell membranes at 10 uM incubated for 120 mins followed by compound wash out by radioligand depletion assay; settings: HEK-293T; in short: as §2

Compound	inhibition [4] [%]	Ki (D(3) dopamine receptor) [nM]	Ki (D(2) dopamine receptor [6]) [nM]	inhibition [10] [%]	inhibition [11]	Ki (D(2) dopamine receptor [12]) [nM]	inhibition [15] [%]	Activity [16] [%]	Activity [17] [%]	inhibition [19] [%]	Ratio Ki (Homo sapiens [1])	Ratio Ki (Homo sapiens [2])	inhibition (HEK-293T [3]) [%]	Ki [5] [nM]	inhibition (HEK-293T [7]) [%]	Ratio Ki (Homo sapiens [8])	Ki [9] [nM]	inhibition (HEK-293T [13]) [%]	inhibition (HEK-293T [14]) [%]	inhibition (HEK-293T [18]) [%]
[N-]=[N+]=NCCSSCCn1cc(C(=O)CCCN2CCC(O)(c3ccc(Cl)cc3)CC2)nn1		210	260	70 to 95	Dose-dependent effect	140	60 to 85				1.5	0.44		3200		23	320	80	86	
O=C(CCCN1CCC(O)(c2ccc(Cl)cc2)CC1)c1ccc(F)cc1 [HALOPERIDOL]														7.2						
O=C(NCCN1CCC(O)(c2ccc(Cl)cc2)CC1)NCCN1C(=O)C=CC1=O	70 to 95	690	2200	60 to 85	Dose-dependent effect	1500		> 90	5		0.46	1.7	70 to 85	> 50000		> 33	860			> 90

The next lines start with results.

inhibition [4] [%]	Ki (D(3) dopamine receptor) [nM]	Ki (D(2) dopamine receptor [6]) [nM]	inhibition [10] [%]	inhibition [11]	Ki (D(2) dopamine receptor [12]) [nM]	inhibition [15] [%]	Activity [16] [%]	Activity [17] [%]	inhibition [19] [%]	Compound	Ratio Ki (Homo sapiens [1])	Ratio Ki (Homo sapiens [2])	inhibition (HEK-293T [3]) [%]	Ki [5] [nM]	inhibition (HEK-293T [7]) [%]	Ratio Ki (Homo sapiens [8])	Ki [9] [nM]	inhibition (HEK-293T [13]) [%]	inhibition (HEK-293T [14]) [%]	inhibition (HEK-293T [18]) [%]
70 to 95	390	1500	60 to 85	Dose-dependent effect	1500					COc1cc(CCN2CCC(O)(c3ccc(Cl)cc3)CC2)ccc1OCCSSCCN	0.26	2.7	72	1100	82	0.73	550			
70 to 95	600	1000	60 to 85	Dose-dependent effect	940		> 90	10		COc1cc(CCN2CCC(O)(c3ccc(Cl)cc3)CC2)ccc1OCCCSSCCN	0.63	1.1	87	1500	85	1.6	850			
	140	240		Dose-dependent effect	73	20			< 70	O=C(CCCN1CCC(O)(c2ccc(Cl)cc2)CC1)c1ccc(OCCSSCCO)cc1	1.9	0.22		970		13	330			
